In ChEMBL document CHEMBL1806401, “Highly improved metabolic stability and pharmacokinetics of indium-111-DOTA-gastrin conjugates for targeting of the gastrin receptor” (J Med Chem, 2011):
Peptide text beside a SMILES is read from it.

Legend:
[1] = biological target: T1, Gastrin/cholecystokinin type B receptor (Homo sapiens, UniProt P32239); assay: Displacement of [125I]CCK from gastrin receptor isolated from human tumor tissues
T1 sequence (P32239 whole entry): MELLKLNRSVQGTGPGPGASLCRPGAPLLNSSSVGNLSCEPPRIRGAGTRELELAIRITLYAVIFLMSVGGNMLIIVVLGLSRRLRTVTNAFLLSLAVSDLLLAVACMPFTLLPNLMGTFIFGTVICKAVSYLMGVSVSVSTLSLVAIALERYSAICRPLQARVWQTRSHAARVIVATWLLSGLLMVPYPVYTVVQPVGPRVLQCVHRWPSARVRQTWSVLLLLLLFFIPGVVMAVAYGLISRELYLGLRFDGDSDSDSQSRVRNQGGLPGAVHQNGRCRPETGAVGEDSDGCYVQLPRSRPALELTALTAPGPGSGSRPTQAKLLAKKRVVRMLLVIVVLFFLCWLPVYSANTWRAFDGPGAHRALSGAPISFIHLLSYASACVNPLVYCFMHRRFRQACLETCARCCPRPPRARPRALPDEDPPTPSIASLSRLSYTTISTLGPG
Procedure, shortened: (§1)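 Surgically resected human tumor tissues expressing CCK-1 or gastrin receptors; 125I-CCK incubation medium with increasing amounts of competitor added to generate competitive inhibition curves.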

[2] = biological target: T2, Cholecystokinin receptor type A (Homo sapiens, UniProt P32238); assay: Displacement of [125I]CCK from CCK1 receptor isolated from human tumor tissues; procedure, shortened: as §1
T2 sequence (P32238 whole entry): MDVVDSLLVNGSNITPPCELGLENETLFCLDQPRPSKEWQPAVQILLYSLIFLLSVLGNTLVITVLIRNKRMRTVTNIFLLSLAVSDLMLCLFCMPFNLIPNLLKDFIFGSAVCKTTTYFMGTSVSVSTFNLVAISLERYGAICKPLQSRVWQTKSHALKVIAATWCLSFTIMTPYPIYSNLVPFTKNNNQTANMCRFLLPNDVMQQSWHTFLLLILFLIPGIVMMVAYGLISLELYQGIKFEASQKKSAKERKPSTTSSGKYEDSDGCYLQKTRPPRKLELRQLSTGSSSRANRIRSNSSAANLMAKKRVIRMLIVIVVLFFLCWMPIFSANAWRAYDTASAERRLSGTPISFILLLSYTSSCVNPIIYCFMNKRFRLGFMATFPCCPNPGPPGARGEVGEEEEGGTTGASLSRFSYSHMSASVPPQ

[3] = biological target: T3, Gastrin/cholecystokinin type B receptor (Rattus norvegicus, UniProt P30553); assay: Agonist activity at gastrin receptor in rat AR4-2J cells assessed as intracellular calcium mobilization by fluorescence assay; format: functional, cell-based
T3 sequence (P30553 whole entry): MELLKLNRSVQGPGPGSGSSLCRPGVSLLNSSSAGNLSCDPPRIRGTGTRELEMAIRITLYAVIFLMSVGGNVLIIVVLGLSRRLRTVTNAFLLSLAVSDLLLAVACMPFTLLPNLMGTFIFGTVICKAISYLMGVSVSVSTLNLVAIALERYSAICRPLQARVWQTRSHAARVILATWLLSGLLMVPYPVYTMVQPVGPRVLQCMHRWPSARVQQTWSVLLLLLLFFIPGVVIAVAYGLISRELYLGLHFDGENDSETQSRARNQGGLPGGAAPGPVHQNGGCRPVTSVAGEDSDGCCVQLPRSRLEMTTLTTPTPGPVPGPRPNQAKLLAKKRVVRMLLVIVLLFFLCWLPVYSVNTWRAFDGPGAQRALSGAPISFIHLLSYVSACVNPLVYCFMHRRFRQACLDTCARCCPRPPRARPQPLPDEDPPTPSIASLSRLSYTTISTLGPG
Procedure, shortened: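 AR4-2J cells seeded 50 000/well, cultured 1 day at 37 C, 5% CO2, then loaded with Ca dye in HBSS/20 mM HEPES with 2.5 mM probenecid for 1 h at 37 C. Peptides added as 1:3 serial dilutions in HBSS/HEPES/0.1% BSA/0.05% pluronic acid, diluted 1:6 on addition. Fluorescence (ex 485/em 525 nm) read 4 min at room temperature; Fmax with ionomycin; EC50 from four-parameter fit.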

Structure (SMILES) | IC50 [1] [nM] | IC50 [2] [nM] | EC50 [3] [nM]
CSCC[C@H](NC(=O)[C@H](Cc1c[nH]c2ccccc12)NC(=O)CNC(=O)[C@H](Cc1ccc(O)cc1)NC(=O)[C@H](C)NC(=O)[C@@H](CCC(N)=O)NC(=O)[C@@H](CCC(N)=O)NC(=O)[C@@H](CCC(N)=O)NC(=O)[C@@H](CCC(N)=O)NC(=O)CN1CCN(CC(=O)O)CCN(CC(=O)O)CCN(CC(=O)O)CC1)C(=O)N[C@@H](CC(=O)O)C(=O)N[C@@H](Cc1ccccc1)C(N)=O | 2.4 | > 700 | –
CSCC[C@H](NC(=O)[C@H](Cc1c[nH]c2ccccc12)NC(=O)CNC(=O)[C@H](Cc1ccc(O)cc1)NC(=O)[C@H](C)NC(=O)[C@@H](CO)NC(=O)[C@@H](CO)NC(=O)[C@@H](CO)NC(=O)CN1CCN(CC(=O)O)CCN(CC(=O)O)CCN(CC(=O)O)CC1)C(=O)N[C@@H](CC(=O)O)C(=O)N[C@@H](Cc1ccccc1)C(N)=O | 0.6 | > 700 | –
CSCC[C@H](NC(=O)[C@H](Cc1c[nH]c2ccccc12)NC(=O)CNC(=O)[C@H](Cc1ccc(O)cc1)NC(=O)[C@H](C)NC(=O)[C@H](CCC(=O)O)NC(=O)[C@H](CCC(=O)O)NC(=O)[C@H](CCC(=O)O)NC(=O)[C@H](CCC(=O)O)NC(=O)[C@H](CCC(=O)O)NC(=O)[C@H](CCC(=O)O)NC(=O)CN1CCN(CC(=O)O)CCN(CC(=O)O)CCN(CC(=O)O)CC1)C(=O)N[C@@H](CC(=O)O)C(=O)N[C@@H](Cc1ccccc1)C(N)=O | 0.7 | > 700 | –
CSCC[C@H](NC(=O)[C@H](Cc1c[nH]c2ccccc12)NC(=O)CNC(=O)[C@H](Cc1ccc(O)cc1)NC(=O)[C@H](C)NC(=O)[C@@H](CCC(N)=O)NC(=O)[C@@H](CCC(N)=O)NC(=O)[C@@H](CCC(N)=O)NC(=O)[C@@H](CCC(N)=O)NC(=O)[C@@H](CCC(N)=O)NC(=O)[C@@H](CCC(N)=O)NC(=O)CN1CCN(CC(=O)O)CCN(CC(=O)O)CCN(CC(=O)O)CC1)C(=O)N[C@@H](CC(=O)O)C(=O)N[C@@H](Cc1ccccc1)C(N)=O (HELM PEPTIDE1{[O=C(O)CN1CCN(CC(=O)O)CCN(CC(=O)[*:2])CCN(CC(=O)O)CC1].[dQ].[dQ].[dQ].[dQ].[dQ].[dQ].A.Y.G.W.M.D.F.[am]}$$$$V2.0) | 2.4 | > 700 | 0.41
CSCC[C@H](NC(=O)[C@H](Cc1c[nH]c2ccccc12)NC(=O)CNC(=O)[C@H](Cc1ccc(O)cc1)NC(=O)[C@H](C)NC(=O)[C@@H](CO)NC(=O)[C@@H](CO)NC(=O)CN1CCN(CC(=O)O)CCN(CC(=O)O)CCN(CC(=O)O)CC1)C(=O)N[C@@H](CC(=O)O)C(=O)N[C@@H](Cc1ccccc1)C(N)=O | 0.9 | > 700 | –
CSCC[C@H](NC(=O)[C@H](Cc1c[nH]c2ccccc12)NC(=O)CNC(=O)[C@H](Cc1ccc(O)cc1)NC(=O)[C@H](C)NC(=O)[C@@H](CCC(N)=O)NC(=O)[C@@H](CCC(N)=O)NC(=O)CN1CCN(CC(=O)O)CCN(CC(=O)O)CCN(CC(=O)O)CC1)C(=O)N[C@@H](CC(=O)O)C(=O)N[C@@H](Cc1ccccc1)C(N)=O | 0.8 | > 700 | –
CSCC[C@H](NC(=O)[C@H](Cc1c[nH]c2ccccc12)NC(=O)CNC(=O)[C@H](Cc1ccc(O)cc1)NC(=O)[C@H](C)NC(=O)[C@@H](CCC(N)=O)NC(=O)[C@@H](CCC(N)=O)NC(=O)[C@@H](CCC(N)=O)NC(=O)CN1CCN(CC(=O)O)CCN(CC(=O)O)CCN(CC(=O)O)CC1)C(=O)N[C@@H](CC(=O)O)C(=O)N[C@@H](Cc1ccccc1)C(N)=O (HELM PEPTIDE1{[O=C(O)CN1CCN(CC(=O)O)CCN(CC(=O)[*:2])CCN(CC(=O)O)CC1].[dQ].[dQ].[dQ].A.Y.G.W.M.D.F.[am]}$$$$V2.0) | 3.6 | > 700 | 0.27
CCCC[C@H](NC(=O)[C@H](Cc1c[nH]c2ccccc12)NC(=O)CNC(=O)[C@H](Cc1ccc(O)cc1)NC(=O)[C@H](C)NC(=O)[C@@H](CCC(N)=O)NC(=O)[C@@H](CCC(N)=O)NC(=O)[C@@H](CCC(N)=O)NC(=O)CN1CCN(CC(=O)O)CCN(CC(=O)O)CCN(CC(=O)O)CC1)C(=O)N[C@@H](CC(=O)O)C(=O)N[C@@H](Cc1ccccc1)C(N)=O | 1.6 | > 700 | –
